Key:
Salmonella typhimurium [1] = test: Mutagenic activity in Salmonella Typhimurium TA100 assessed as number of revertants at 0.01 ug/plate in presence of Wistar rat S9 liver homogenate; type: toxicity, organism-based, Liver S9 fraction; settings: salmonella enterica subsp. enterica serovar typhimurium
Outline: (§1)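 Salmonella/microsome plate test, with or without S9 from livers of male Wistar rats (~200 g). Strain markers and spontaneous revertant counts were routinely verified. Revertants are reported as mean ± standard error of triplicate plates. Strain-specific positive controls were used, with 2-aminoanthracene for all strains when S9 was present.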

Salmonella typhimurium [2] = test: Bactericidal activity against Salmonella Typhimurium TA102 assessed as viability after 24 hrs in absence of Wistar rat S9 liver homogenate; type: functional, organism-based; settings: Salmonella enterica subsp. enterica serovar Typhimurium
Outline: (§2)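 Viability assay: test solution or DMSO was mixed with diluted overnight culture and phosphate buffer (no S9) in top agar with histidine/biotin. The mixture was spread on nutrient agar and incubated 24 h at 37 °C. Colonies were counted to give viable bacteria per mL; positive and negative controls included; triplicate.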

Salmonella typhimurium [3] = test: Mutagenic activity in Salmonella Typhimurium TA100 assessed as number of revertants at 10 ug/plate in absence of Wistar rat S9 liver homogenate; type: toxicity, organism-based; settings: salmonella enterica subsp. enterica serovar typhimurium; outline: as §1
Salmonella typhimurium [4] = test: Mutagenic activity in Salmonella Typhimurium TA98 assessed as number of revertants at 100 ug/plate in presence of Wistar rat S9 liver homogenate; type: toxicity, organism-based, Liver S9 fraction; settings: salmonella enterica subsp. enterica serovar typhimurium
Outline: (§3)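 Salmonella/microsome plate test (Ames) in strain TA98, with genetic markers and spontaneous revertant counts verified routinely. Run with and without S9 mix, the S9 being liver postmitochondrial supernatant from male Wistar rats of about 200 g. Doses ran from 0.01 to 100 µg/plate. Revertants are the mean of triplicate plates with standard error. Positive controls were 0.5 µg 4-nitroquinoline-N-oxide without S9 and 15 µg 2-aminoanthracene with S9.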

Spodoptera littoralis = test: Antifeedant effect against Spodoptera littoralis L6 larvae assessed as relative consumption rate at 10 ug, po after 72 hrs; type: functional
Outline: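 Preweighed, newly emerged S. littoralis L6 larvae (20 per experiment) were orally cannulated with 10 µg in 2 µL DMSO; controls got solvent alone. Relative consumption and growth rates were calculated at 72 h on a dry-weight basis. Log-transformed weights were analysed by ANOVA with LSD tests.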

Salmonella typhimurium [5] = test: Mutagenic activity in Salmonella Typhimurium TA100 assessed as number of revertants at 20 ug/plate in absence of Wistar rat S9 liver homogenate; type: toxicity, organism-based; settings: salmonella enterica subsp. enterica serovar typhimurium; outline: as §1
Salmonella typhimurium [6] = test: Mutagenic activity in Salmonella Typhimurium TA98 assessed as number of revertants at 10 ug/plate in absence of Wistar rat S9 liver homogenate; type: toxicity, organism-based; settings: salmonella enterica subsp. enterica serovar typhimurium; outline: as §1
Salmonella typhimurium [7] = test: Mutagenic activity in Salmonella Typhimurium TA98 assessed as number of revertants at 1 ug/plate in absence of Wistar rat S9 liver homogenate; type: toxicity, organism-based; settings: salmonella enterica subsp. enterica serovar typhimurium; outline: as §1
Salmonella typhimurium [8] = test: Mutagenic activity in Salmonella Typhimurium TA98 assessed as number of revertants at 50 ug/plate in presence of Wistar rat S9 liver homogenate; type: toxicity, organism-based, Liver S9 fraction; settings: salmonella enterica subsp. enterica serovar typhimurium; outline: as §3
Salmonella typhimurium [9] = test: Mutagenic activity in Salmonella Typhimurium TA100 assessed as number of revertants at 100 ug/plate in absence of Wistar rat S9 liver homogenate; type: toxicity, organism-based; settings: salmonella enterica subsp. enterica serovar typhimurium; outline: as §1
Salmonella typhimurium [10] = test: Mutagenic activity in Salmonella Typhimurium TA98 assessed as number of revertants at 0.1 ug/plate in absence of Wistar rat S9 liver homogenate; type: toxicity, organism-based; settings: salmonella enterica subsp. enterica serovar typhimurium; outline: as §1
Salmonella typhimurium [11] = test: Mutagenic activity in Salmonella Typhimurium TA102 assessed as number of revertants at 20 ug/plate in absence of Wistar rat S9 liver homogenate; type: toxicity, organism-based; settings: salmonella enterica subsp. enterica serovar typhimurium; outline: as §1
Salmonella typhimurium [12] = test: Mutagenic activity in Salmonella Typhimurium TA100 assessed as number of revertants at 100 ug/plate in presence of Wistar rat S9 liver homogenate; type: toxicity, organism-based, Liver S9 fraction; settings: salmonella enterica subsp. enterica serovar typhimurium; outline: as §1
Salmonella typhimurium [13] = test: Mutagenic activity in Salmonella Typhimurium TA100 assessed as number of revertants at 10 ug/plate in presence of Wistar rat S9 liver homogenate; type: toxicity, organism-based, Liver S9 fraction; settings: salmonella enterica subsp. enterica serovar typhimurium; outline: as §1
Salmonella typhimurium [14] = test: Bactericidal activity against Salmonella Typhimurium TA98 assessed as viability after 24 hrs in absence of Wistar rat S9 liver homogenate; type: functional, organism-based; settings: Salmonella enterica subsp. enterica serovar Typhimurium; outline: as §2
Salmonella typhimurium [15] = test: Mutagenic activity in Salmonella Typhimurium TA102 assessed as number of revertants at 10 ug/plate in presence of Wistar rat S9 liver homogenate; type: toxicity, organism-based, Liver S9 fraction; settings: salmonella enterica subsp. enterica serovar typhimurium; outline: as §1
Salmonella typhimurium [16] = test: Mutagenic activity in Salmonella Typhimurium TA98 assessed as number of revertants at 0.01 ug/plate in presence of Wistar rat S9 liver homogenate; type: toxicity, organism-based, Liver S9 fraction; settings: salmonella enterica subsp. enterica serovar typhimurium; outline: as §1
Salmonella typhimurium [17] = test: Mutagenic activity in Salmonella Typhimurium TA98 assessed as number of revertants at 50 ug/plate in absence of Wistar rat S9 liver homogenate; type: toxicity, organism-based; settings: salmonella enterica subsp. enterica serovar typhimurium; outline: as §3
Salmonella typhimurium [18] = test: Mutagenic activity in Salmonella Typhimurium TA102 assessed as number of revertants at 20 ug/plate in presence of Wistar rat S9 liver homogenate; type: toxicity, organism-based, Liver S9 fraction; settings: salmonella enterica subsp. enterica serovar typhimurium; outline: as §1
Salmonella typhimurium [19] = test: Mutagenic activity in Salmonella Typhimurium TA102 assessed as number of revertants at 1 ug/plate in presence of Wistar rat S9 liver homogenate; type: toxicity, organism-based, Liver S9 fraction; settings: salmonella enterica subsp. enterica serovar typhimurium; outline: as §1
[20] = system: Leptinotarsa decemlineata; test: Antifeedant effect against Leptinotarsa decemlineata assessed as feeding reduction at 100 ug/cm2 relative to control; type: functional; parameters: scale not given: the % may be the effect or the level left
Outline: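 Choice test on leaf disks using adult L. decemlineata or newly emerged fifth-instar S. littoralis larvae. Five to 10 plates per treatment, three insects each. Uneaten leaf-disk area was measured by scanner. %FR = [1 − (treatment/control consumption)] × 100 per arena. Where FR exceeded 50%, EC50 was taken from linear regression of %FR on log dose.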

Salmonella typhimurium [21] = test: Mutagenic activity in Salmonella Typhimurium TA100 assessed as number of revertants at 50 ug/plate in presence of Wistar rat S9 liver homogenate; type: toxicity, organism-based, Liver S9 fraction; settings: salmonella enterica subsp. enterica serovar typhimurium; outline: as §1
Salmonella typhimurium [22] = test: Mutagenic activity in Salmonella Typhimurium TA102 assessed as number of revertants at 100 ug/plate in presence of Wistar rat S9 liver homogenate; type: toxicity, organism-based, Liver S9 fraction; settings: salmonella enterica subsp. enterica serovar typhimurium; outline: as §1
Salmonella typhimurium [23] = test: Mutagenic activity in Salmonella Typhimurium TA102 assessed as number of revertants at 100 ug/plate in absence of Wistar rat S9 liver homogenate; type: toxicity, organism-based; settings: salmonella enterica subsp. enterica serovar typhimurium; outline: as §1
Salmonella typhimurium [24] = test: Mutagenic activity in Salmonella Typhimurium TA102 assessed as number of revertants at 50 ug/plate in absence of Wistar rat S9 liver homogenate; type: toxicity, organism-based; settings: salmonella enterica subsp. enterica serovar typhimurium; outline: as §1

Q: What does the source list for `CCCCCCCCCCCC[C@@H](O)[C@H]1CC[C@H]([C@H](O)CCCC[C@H](O)CCCCC[C@@H](O)CC2=CC(C)OC2=O)O1` (stereo not given in full) [ANNONACIN]?
A: Activity (Salmonella typhimurium [1]): 135; Activity (Salmonella typhimurium [2]): Non-toxic; Activity (Salmonella typhimurium [3]): 104; Activity (Salmonella typhimurium [4]): 28; Activity (Spodoptera littoralis): 20.53 mg; Activity (Salmonella typhimurium [5]): 96; Activity (Salmonella typhimurium [6]): 34; Activity (Salmonella typhimurium [7]): 32; Activity (Salmonella typhimurium [8]): 25; Activity (Salmonella typhimurium [9]): 68; Activity (Salmonella typhimurium [10]): 30; Activity (Salmonella typhimurium [11]): 204; Activity (Salmonella typhimurium [12]): 88; Activity (Salmonella typhimurium [13]): 145; Activity (Salmonella typhimurium [14]): Non-toxic; Activity (Salmonella typhimurium [15]): 430; Activity (Salmonella typhimurium [16]): 36; Activity (Salmonella typhimurium [17]): 21; Activity (Salmonella typhimurium [18]): 432; Activity (Salmonella typhimurium [19]): 429; Activity [20]: 93%; Activity (Salmonella typhimurium [21]): 99; Activity (Salmonella typhimurium [22]): 437; Activity (Salmonella typhimurium [23]): 126; Activity (Salmonella typhimurium [24]): 169

— ChEMBL document CHEMBL1142626, “Insecticidal and mutagenic evaluation of two annonaceous acetogenins” (J Nat Prod, 2000)
